Assay outcomes deposited in PubChem BioAssay by several laboratories.
NSD2 HMT inh: blocks human histone methyltransferase NSD2 | O96028 | NSD2 peptide methylation, AlphaScreen, 120 min | inhibition, % at 12.5 µM | actives 0.54% (n = 310,000) | AID 743445; in the data active means inhibition above about 50%
Casp6 inh: caspase-6 (human) enzyme inhibition; P55212; purified caspase-6, Z-VEID-R110 cleavage fluorescence; inhibition, % at 12.5 µM; actives 0.53% (n = 350,000); AID 686996;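 active means mean inhibition across replicates at least about 35%, with every replicate also reaching that limit, limit read from the data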;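 further: 0% = median of neutral control wells and 100% = no fluorescence left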
Target sequence (P55212 24-179 limits assumed): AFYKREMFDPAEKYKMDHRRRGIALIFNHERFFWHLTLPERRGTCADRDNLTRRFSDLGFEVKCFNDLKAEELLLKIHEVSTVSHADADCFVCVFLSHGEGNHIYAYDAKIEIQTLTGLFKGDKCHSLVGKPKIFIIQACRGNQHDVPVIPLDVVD
Target sequence (P55212 194-293 limits assumed): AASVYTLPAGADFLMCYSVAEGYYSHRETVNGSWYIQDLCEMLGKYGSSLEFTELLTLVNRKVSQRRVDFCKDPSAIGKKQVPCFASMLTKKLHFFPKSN
TDP2 inh: blocks human TDP2 phosphodiesterase activity; actives 0.34% (n = 370,000); AID 720702; O95551; inhibition, % at 12.8 µM; recombinant TDP2, T5PNP hydrolysis, p-nitrophenol absorbance 415 nm;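 active means inhibition above the mean of all tested compounds plus 3 SD, set per campaign, cut at about 25% in these data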;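 further: 0% = DMSO with enzyme and 100% = buffer with substrate but no TDP2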
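Assay system: recombinant human TDP2 / Reagent: T5PNP substrate at 5 mM, a TopII-DNA adduct mimic / Measured by: epi absorbance from released p-nitrophenol / Evaluation: % inhibition relative to enzyme-containing and enzyme-free wells / Control set: enzyme-free and DMSO wells / Replicates: each compound tested once, singlicate / Schedule: enzyme reaction with compound for 2 h at 37 °C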
LEDGF integ inh: blocks HIV-1 LEDGF/p75-dependent DNA integration | inhibition, % at 3.7 µM | AID 743269 | actives 0.64% (n = 370,000) | TR-FRET IN-LEDGF/p75 DNA integration, Eu/Cy5;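 active means inhibition above the screen-wide mean plus 3 SD, cut at about 13% in these data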;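 further: signal is the Cy5 over europium emission ratio at 671 and 618 nm; 0% = plate median of compound wells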
UCH37 DUB inh: inhibitors of human deubiquitinating enzyme UCH37; Q9Y5K5; purified proteasome/UCH37, Ub-AMC cleavage fluorescence; actives 0.33% (n = 330,000); AID 588478; inhibition, % (test concentration not listed);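 active means mean inhibition over replicate wells above about 20%, limit read from the data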;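 further: 0% = compound-free wells with enzyme and 100% = wells lacking proteasome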
Target sequence (Q9Y5K5 whole entry, looked up): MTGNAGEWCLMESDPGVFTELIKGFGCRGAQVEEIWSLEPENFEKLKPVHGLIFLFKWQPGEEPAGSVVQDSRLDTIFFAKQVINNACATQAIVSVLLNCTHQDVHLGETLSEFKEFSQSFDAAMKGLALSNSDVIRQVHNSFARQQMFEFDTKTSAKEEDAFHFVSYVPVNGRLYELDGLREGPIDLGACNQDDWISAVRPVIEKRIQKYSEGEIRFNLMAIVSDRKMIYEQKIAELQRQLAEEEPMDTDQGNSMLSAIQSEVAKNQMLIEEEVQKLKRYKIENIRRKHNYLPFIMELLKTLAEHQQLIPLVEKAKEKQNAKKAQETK
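Material: Human UCH37 enzyme supplied as purified proteasome complex | Schedule: 30 min compound-proteasome preincubation then 25 min substrate reaction, room temperature | Detection: AMC fluorescence from Ub-AMC cleavage, excitation 355 nm, emission 460 nm | Benchmarks: Wells without proteasome as full block, compound-free enzyme plus substrate as uninhibited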
IN multimer act: activates HIV-1 integrase multimerization in LEDGF counter-screen | shares compounds with LEDGF integ inh | TR-FRET HIV-1 integrase multimerization, biochemical | activation, % at 7.7 µM | actives 17% (n = 2,000); in the data active means activation above about 8.9%
TRFRET interf: TR-FRET optical interference, LEDGF/p75 integration counter-screen; AID 1053135; shares compounds with LEDGF integ inh; TR-FRET optical interference counterscreen, HIV-1 IN multimerization; inhibition, % at 7.7 µM; 2,000 tested, under 10 active;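 active means inhibition above the mean over all tested compounds plus 3 SD, which no compound reached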;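 further: 0% = integrase with antibodies and DMSO and 100% = antibodies without integrase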
LEDGF integ conf: LEDGF/p75-dependent HIV-1 integration inhibition, confirmation; actives 36% (n = 2,000); shares compounds with LEDGF integ inh; inhibition, % at 3.7 µM; TR-FRET LEDGF/p75-dependent HIV-1 integration, biochemical; in the data active means inhibition above about 14%
AlphaScreen art: interferes with AlphaScreen signal, flagging NSD2 false positives | shares compounds with NSD2 HMT inh | AlphaScreen artifact counterscreen, preloaded methylated H4 peptide | AC35, µM (highest dose often 10 µM), without a hit: at the top dose activity change, negative = signal loss | actives 9.4% (n = 1,500) | AID 1053174; call rule not given here
* = called active by the depositor; . = not tested or not shown. The list is not random: actives were taken first. Their share in the collection is about 1.3%.

SMILES	NSD2 HMT inh	Casp6 inh	TDP2 inh	LEDGF integ inh	UCH37 DUB inh	IN multimer act	TRFRET interf	LEDGF integ conf	others
C=C(C)CC1(CC)C(=O)NC(=S)NC1=O	2	-5	-5	20*	2	1	-3	-5
NCC(O)c1cc(O)c(O)cc1F (stereo unspecified)	.	.	14	49*	1	12*	-61	-5
CCc1cc2c(N3CCN(C)CC3)ncnc2s1	-3	.	2	1	2	.	.	.
C=CCN1C(=O)NC(=O)/C(=C/c2ccoc2)C1=O	40	.	3	14*	3	2	-9	42*
CCCCn1c(=O)c(C=Nc2ccc(Cl)cc2)c(O)n(Cc2ccco2)c1=O	.	3	-6	2	-47	.	.	.
Cc1cc(/C=C2\C(=O)NC(=O)N(c3ccccc3F)C2=O)c(C)n1-c1cc(C(=O)O)cc(C(=O)O)c1	62*	35	2	40*	.	14*	-72	39*	AlphaScreen art=-2%
Cc1ccc(N2C(=O)NC(=O)/C(=C/c3ccoc3)C2=O)cc1	90*	85*	13	30*	5	9.2*	-46	57*	AlphaScreen art=-16%
N#Cc1cccc(-c2ccc([C@H]3[C@@H](CO)N4CCCCN(C(=O)Cc5ccccc5)C[C@@H]34)cc2)c1	.	1	.	.	.	.	.	.
CCc1ccc(N2C(=O)NC(=O)/C(=C\C=C\c3ccco3)C2=O)cc1	54*	54*	5	35*	6	0	-1	40*	AlphaScreen art=-7%
O=C1NC(=O)N(Cc2ccc(F)cc2)C(=O)/C1=C\C=C\c1ccco1	49	23	2	30*	-4	3	-11	20*
C=CCN1C(=O)C2(C(C(=O)OCC)=C(N)Oc3ccccc32)C2=C1CCCC2=O (stereo unspecified)	-2	.	1	-5	4	.	.	.
CC1(CCO)CC(C)(CCc2ccccc2)OO1 (stereo unspecified)	.	2	.	.	.	.	.	.
CCCNC(=O)N1[C@@H]2c3ccc(-c4ccccc4OC)c(=O)n3C[C@H]1[C@H](CO)[C@H]2C(=O)O	.	0	.	.	.	.	.	.
COC(=O)[C@H]1[C@H](CO)[C@H]2Cn3c(ccc(-c4cccc(OC)c4)c3=O)[C@@H]1N2C(=O)c1ccccc1F	.	-2	.	.	.	.	.	.
O=[N+]([O-])c1ccc(N2CCOCC2)c2c1no[n+]2[O-]	3	4	11	14*	.	2	-6	12
CC(C)n1c(=O)c(C=Nc2ccc(S(N)(=O)=O)cc2)c(O)n(Cc2ccco2)c1=O	67*	12	-1	17*	3	0	1	5	AlphaScreen art=-4%
C=C1[C@H]2CC[C@H]3[C@]4(C)C[C@H](O[C@@H]5OC(CO)[C@@H](OSOOO)[C@H](OS(=O)(=O)O)[C@H]5OC(=O)CC(C)C)C[C@@H](C(=O)O)[C@H]4CC[C@]3(C2)[C@H]1O (stereo partly specified)	.	1	-15	14*	-2	-2	11	15*
C[C@]12CCC3C(CC[C@H]4C[C@H](N)CC[C@]34C)C1CC[C@H]2O (stereo partly specified)	0	-4	-8	21*	6	-3	15	-1
O=C(Cc1cccnc1)N1CCCCN2[C@H](C1)[C@H](c1ccc(C#CC3CC3)cc1)[C@@H]2CO	.	0	.	.	.	.	.	.
Cn1c(O)c(/C=C2\C=Nc3ccc(Br)cc32)c(=O)n(C)c1=O	-2	-1	9	-2	.	.	.	.
Cc1cc(C)cc(N2C(=O)NC(=O)/C(=C\C=C\c3ccco3)C2=O)c1	72*	28	7	35*	0	-1	3	29*	AlphaScreen art=-1%
NN=C1C(Cl)=C(Cl)C(Cl)=C1Cl	4	97*	-8	22*	.	-1	5	3
CCN1C[C@]2(CO)CC[C@H](OC)[C@@]34C2[C@H](OC)[C@@](O)(C13)[C@@]1(O)C[C@H](OC)[C@H]2C[C@@H]4[C@@H]1[C@H]2OC	57*	3	10	0	3	.	.	.	AlphaScreen art=0%
C=C1C(=O)OC2CCN3CC=C(COC(=O)C(C)(O)C4(CO4)C1C)C23 (stereo unspecified)	.	36*	-12	37*	.	0	1	-3
N#Cc1ccc(-c2ccc([C@H]3[C@@H](CO)N4CCCCN(C(=O)Cc5ccccc5)C[C@@H]34)cc2)cc1	.	1	.	.	.	.	.	.
SMILES	NSD2 HMT inh	Casp6 inh	TDP2 inh	LEDGF integ inh	UCH37 DUB inh	IN multimer act	TRFRET interf	LEDGF integ conf	others
CCCCN1C(=O)/C(=C/C=C/c2ccco2)C(=O)NC1=S	108*	78*	4	56*	6	3	-17	74*
COCCCNC(=O)c1c(NC(=O)c2ccccc2Cl)n(Cc2ccccc2)c2nc3ccccc3nc12	1	.	-10	4	-307	.	.	.
O=C(Cc1cccnc1)N1CCCCN2[C@H](CO)[C@H](c3ccc(C#CC4CC4)cc3)[C@H]2C1	.	-1	.	.	.	.	.	.
COCC#Cc1ccc([C@@H]2[C@H]3CN(C(=O)Cc4ccccn4)CCCCN3[C@H]2CO)cc1	.	-4	.	.	.	.	.	.
CC=Cc1ccc2n(c1=O)C[C@H]1[C@H](CO)[C@@H](C(=O)O)[C@@H]2N1S(=O)(=O)c1ccccc1C (mixture of isomers)	.	-2	.	.	.	.	.	.
Cc1ccc(OC(=O)N(C)C[C@@H]2OCc3ccccc3-c3c(n(C)c4ccccc34)C(=O)N([C@H](C)CO)C[C@@H]2C)cc1	.	-4	.	.	.	.	.	.
O=c1[nH]c(=S)[nH]c(O)c1N=Nc1cc(S(=O)(=O)Nc2ccc(Cl)cc2)ccc1Cl	66*	0	9	-2	9	.	.	.	AlphaScreen art=-9%
CC1(C)CC(=O)C2=C(C1)NC(=O)C21C(C(=O)OC(C)(C)C)=C(N)Oc2ccc(Br)cc21 (stereo unspecified)	62*	3	7	0	4	.	.	.	AlphaScreen art=-5%
O=C1NC(=O)C(=Cc2ccc(SC3CCCCC3)o2)C(=O)N1	62*	67*	7	6	3	.	.	.	AlphaScreen art=1%
COC(=O)[C@@H]1[C@@H](CO)[C@@H]2Cn3c(cccc3=O)[C@H]1N2C(=O)C1CCC1	.	2	.	.	.	.	.	.
CC1CCCN(C(=O)CCl)C1 (stereo unspecified)	-3	-4	7	71*	5	0	-1	-4
N#Cc1cccc(-c2ccc([C@@H]3[C@H]4CN(C(=O)Cc5ccncc5)CCCCN4[C@H]3CO)cc2)c1	.	4	.	.	.	.	.	.
C=C1C/C(=C/C)C(=O)O[C@@H]2CCN3CC=C(COC(=O)[C@]1(C)O)[C@H]23	1	1	6	-2	1	.	.	.
O=C1NC(=O)C(=Cc2cc3c(cc2[N+](=O)[O-])OCO3)C(=O)N1	7	17	17	21*	3	7	-25	0
N#Cc1cccc(-c2ccc([C@H]3[C@@H](CO)N4CCCCN(C(=O)Cc5ccccc5)C[C@H]34)cc2)c1	.	1	.	.	.	.	.	.
